Legend:
Assay type in all cases: functional
[1] = test system: Pseudomonas aeruginosa; test: Antimicrobial activity against multidrug resistant Pseudomonas aeruginosa by broth microdilution method
Method in brief: (§1)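 Isolates of the stated resistance phenotype were tested by CLSI broth microdilution in unsupplemented cation-adjusted Mueller-Hinton broth. Ceftaroline was compared with ceftriaxone, levofloxacin and imipenem. Activity was expressed as MICs (MIC90 in μg/ml).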

[2] = test system: Stenotrophomonas maltophilia; test: Antimicrobial activity against Stenotrophomonas maltophilia by broth microdilution method
Method in brief: (§2)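 Clinical isolates were tested by CLSI broth microdilution in unsupplemented cation-adjusted Mueller-Hinton broth. The read-out was the MIC, reported as MIC90 (μg/ml) per species or phenotypic group. Ceftriaxone, levofloxacin and imipenem were run in parallel as comparators.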

[3] = test system: Streptococcus pneumoniae; test: Antimicrobial activity against penicillin-susceptible Streptococcus pneumoniae by broth microdilution method
Method in brief: (§3)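 Streptococcal isolates were tested by CLSI broth microdilution in cation-adjusted Mueller-Hinton broth supplemented with 3% lysed horse blood. The read-out was the MIC, with MIC90 (μg/ml) reported per group. Ceftriaxone, levofloxacin and imipenem served as comparators.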

[4] = test system: Streptococcus pneumoniae; test: Antimicrobial activity against penicillin-resistant Streptococcus pneumoniae by broth microdilution method
Method in brief: (§4)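 CLSI broth microdilution in cation-adjusted Mueller-Hinton broth with 3% lysed horse blood, against streptococcal clinical isolates of the stated phenotype. Ceftaroline was compared with ceftriaxone, levofloxacin and imipenem. Activity was expressed as MICs (MIC90 in μg/ml).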

[5] = test system: Providencia stuartii; test: Antimicrobial activity against Proteus stuartii by broth microdilution method; method in brief: as §2
[6] = test system: Escherichia coli; test: Antimicrobial activity against ESBL-negative Escherichia coli by broth microdilution method; method in brief: as §2
[7] = test system: Providencia rettgeri; test: Antimicrobial activity against Proteus rettgeri by broth microdilution method; method in brief: as §2
[8] = test system: Streptococcus pyogenes; test: Antimicrobial activity against macrolide-susceptible Streptococcus pyogenes by broth microdilution method; method in brief: as §4
[9] = test system: Staphylococcus; test: Antimicrobial activity against methicillin-resistant coagulase-negative Staphylococcus by broth microdilution method; method in brief: as §1
[10] = test system: Enterococcus faecalis; test: Antimicrobial activity against Enterococcus faecalis by broth microdilution method; method in brief: as §2
[11] = test system: Moraxella catarrhalis; test: Antimicrobial activity against Moraxella catarrhalis by broth microdilution method; method in brief: as §2
[12] = test system: Proteus mirabilis; test: Antimicrobial activity against Proteus mirabilis by broth microdilution method; method in brief: as §2
[13] = test system: Klebsiella pneumoniae; test: Antimicrobial activity against ESBL-negative Klebsiella pneumoniae by broth microdilution method; method in brief: as §2
[14] = test system: Streptococcus pyogenes; test: Antimicrobial activity against macrolide-resistant Streptococcus pyogenes by broth microdilution method; method in brief: as §4
[15] = test system: Shigella sp.; test: Antimicrobial activity against Shigella spp. by broth microdilution method; method in brief: as §2
[16] = test system: Streptococcus pneumoniae; test: Antimicrobial activity against penicillin-intermediate Streptococcus pneumoniae by broth microdilution method; method in brief: as §4
[17] = test system: Haemophilus influenzae; test: Antimicrobial activity against beta-lactamase-positive Haemophilus influenzae by broth microdilution method
Method in brief: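 H. influenzae isolates were tested by CLSI broth microdilution using Haemophilus test medium. The MIC was read and MIC90 (μg/ml) reported for the group. Ceftriaxone, levofloxacin and imipenem served as comparators.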

[18] = test system: Burkholderia cepacia; test: Antimicrobial activity against Burkholderia cepacia by broth microdilution method; method in brief: as §2
[19] = test system: Streptococcus pneumoniae; test: Antimicrobial activity against levofloxacin-resistant Streptococcus pneumoniae by broth microdilution method; method in brief: as §4
[20] = test system: Morganella morganii; test: Antimicrobial activity against Morganella morganii by broth microdilution method; method in brief: as §2
[21] = test system: Staphylococcus aureus; test: Antimicrobial activity against vancomycin-resistant Staphylococcus aureus by broth microdilution method; method in brief: as §1
[22] = test system: Corynebacterium jeikeium; test: Antimicrobial activity against Corynebacterium jeikeium by broth microdilution method; method in brief: as §2
[23] = test system: Streptococcus viridans; test: Antimicrobial activity against Streptococcus viridans group clinical isolate by broth microdilution method; method in brief: as §3
[24] = test system: Staphylococcus aureus; test: Antimicrobial activity against vancomycin-intermediate Staphylococcus aureus by broth microdilution method; method in brief: as §2
[25] = test system: Escherichia coli; test: Antimicrobial activity against ESBL-positive Escherichia coli by broth microdilution method; method in brief: as §2
[26] = test system: Haemophilus influenzae; test: Antimicrobial activity against beta-lactamase-negative ampicillin resistant Haemophilus influenzae by broth microdilution method
Method in brief: (§5)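 CLSI broth microdilution in Haemophilus test medium (cation-adjusted Mueller-Hinton base) against clinical H. influenzae isolates of the stated phenotype. Ceftaroline was compared with ceftriaxone, levofloxacin and imipenem. Activity was expressed as MICs (MIC90 in μg/ml).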

[27] = test system: Staphylococcus aureus; test: Antimicrobial activity against methicillin-susceptible Staphylococcus aureus by broth microdilution method; method in brief: as §2
[28] = test system: Enterococcus faecium; test: Antimicrobial activity against vancomycin-susceptible Enterococcus faecium by broth microdilution method; method in brief: as §2
[29] = test system: Haemophilus influenzae; test: Antimicrobial activity against beta-lactamase-negative Haemophilus influenzae by broth microdilution method; method in brief: as §5
[30] = test system: Klebsiella pneumoniae; test: Antimicrobial activity against ESBL-positive Klebsiella pneumoniae by broth microdilution method; method in brief: as §2
[31] = test system: Staphylococcus; test: Antimicrobial activity against methicillin-susceptible coagulase-negative Staphylococcus by broth microdilution method; method in brief: as §2
[32] = test system: Enterococcus faecium; test: Antimicrobial activity against Enterococcus faecium by broth microdilution method; method in brief: as §2
[33] = test system: Klebsiella aerogenes; test: Antimicrobial activity against ESBL-negative Enterobacter aerogenes by broth microdilution method; method in brief: as §2
[34] = test system: Listeria monocytogenes; test: Antimicrobial activity against Listeria monocytogenes by broth microdilution method; method in brief: as §2
[35] = test system: Salmonella sp.; test: Antimicrobial activity against Salmonella spp. by broth microdilution method; method in brief: as §2
[36] = test system: Staphylococcus aureus; test: Antimicrobial activity against methicillin-resistant Staphylococcus aureus by broth microdilution method; method in brief: as §1
[37] = test system: Enterococcus faecalis; test: Antimicrobial activity against vancomycin-susceptible Enterococcus faecalis by broth microdilution method; method in brief: as §2
[38] = test system: Enterobacter cloacae; test: Antimicrobial activity against ESBL-negative Enterobacter cloacae by broth microdilution method; method in brief: as §2
[39] = test system: Pseudomonas aeruginosa; test: Antimicrobial activity against Pseudomonas aeruginosa by broth microdilution method; method in brief: as §2
[40] = test system: Streptococcus agalactiae; test: Antimicrobial activity against Streptococcus agalactiae by broth microdilution method; method in brief: as §3
[41] = test system: Proteus vulgaris; test: Antimicrobial activity against Proteus vulgaris by broth microdilution method; method in brief: as §2
[42] = test system: Serratia marcescens; test: Antimicrobial activity against Serratia marcescens by broth microdilution method; method in brief: as §2

C[C@H]1COc2c(N3CCN(C)CC3)c(F)cc3c(=O)c(C(=O)O)cn1c23.C[C@H]1COc2c(N3CCN(C)CC3)c(F)cc3c(=O)c(C(=O)O)cn1c23.O [LEVOFLOXACIN]
MIC50 [1]: 32 µg/mL | MIC50 [2]: 1 µg/mL | MIC90 [2]: 16 µg/mL | MIC50 [3]: 1 µg/mL | MIC90 [3]: 2 µg/mL | MIC50 [4]: 1 µg/mL | MIC90 [4]: 1 µg/mL | MIC50 [5]: 0.12 µg/mL | MIC90 [5]: > 32 µg/mL | MIC50 [6]: 0.03 µg/mL | MIC90 [6]: 0.25 µg/mL | MIC50 [7]: 0.12 µg/mL | MIC90 [7]: > 32 µg/mL | MIC50 [8]: 0.5 µg/mL | MIC90 [8]: 2 µg/mL | MIC50 [9]: 8 µg/mL | MIC90 [9]: > 32 µg/mL | MIC50 [10]: 1 µg/mL | MIC90 [10]: 32 µg/mL | MIC50 [11]: 0.03 µg/mL | MIC90 [11]: 0.03 µg/mL | MIC [12]: 0.03 µg/mL | MIC50 [12]: 0.03 µg/mL | MIC90 [12]: 0.25 µg/mL | MIC50 [13]: 0.06 µg/mL | MIC90 [13]: 0.5 µg/mL | MIC [14]: 0.5 µg/mL | MIC50 [14]: 0.5 µg/mL | MIC90 [14]: 0.5 µg/mL | MIC50 [15]: 0.03 µg/mL | MIC90 [15]: 0.06 µg/mL | MIC50 [16]: 1 µg/mL | MIC90 [16]: 1 µg/mL | MIC50 [17]: 0.03 µg/mL | MIC90 [17]: 0.03 µg/mL | MIC50 [18]: 1 µg/mL | MIC90 [18]: 32 µg/mL | MIC50 [19]: 16 µg/mL | MIC90 [19]: > 32 µg/mL | MIC50 [20]: 0.06 µg/mL | MIC90 [20]: 8 µg/mL | MIC [21]: 16 µg/mL | MIC50 [22]: > 32 µg/mL | MIC90 [22]: > 32 µg/mL | MIC50 [23]: 1 µg/mL | MIC90 [23]: 2 µg/mL | MIC50 [24]: 16 µg/mL | MIC90 [24]: 32 µg/mL | MIC50 [25]: 0.25 µg/mL | MIC90 [25]: 32 µg/mL | MIC50 [26]: 0.03 µg/mL | MIC90 [26]: 0.06 µg/mL | MIC50 [27]: 0.25 µg/mL | MIC90 [27]: 8 µg/mL | MIC50 [28]: 2 µg/mL | MIC90 [28]: > 32 µg/mL | MIC50 [29]: 0.03 µg/mL | MIC90 [29]: 0.03 µg/mL | MIC50 [30]: 0.5 µg/mL | MIC90 [30]: 8 µg/mL | MIC50 [31]: 0.25 µg/mL | MIC90 [31]: 16 µg/mL | MIC50 [32]: > 32 µg/mL | MIC90 [32]: > 32 µg/mL | MIC50 [33]: 0.06 µg/mL | MIC90 [33]: 0.5 µg/mL | MIC [34]: 1 µg/mL | MIC50 [34]: 1 µg/mL | MIC90 [34]: 1 µg/mL | MIC [35]: 0.03 µg/mL | MIC50 [35]: 0.03 µg/mL | MIC90 [35]: 0.06 µg/mL | MIC50 [36]: 8 µg/mL | MIC90 [36]: > 32 µg/mL | MIC [37]: 1 µg/mL | MIC50 [37]: 1 µg/mL | MIC90 [37]: > 32 µg/mL | MIC50 [38]: 0.03 µg/mL | MIC90 [38]: 0.06 µg/mL | MIC50 [39]: 2 µg/mL | MIC90 [39]: > 32 µg/mL | MIC50 [40]: 1 µg/mL | MIC90 [40]: 1 µg/mL | MIC50 [41]: 0.03 µg/mL | MIC90 [41]: 0.06 µg/mL | MIC50 [42]: 0.12 µg/mL | MIC90 [42]: 0.25 µg/mL

Source: ChEMBL document CHEMBL1629657, “In vitro antimicrobial activity of a new cephalosporin, ceftaroline, and determination of quality control ranges for MIC testing” (2009)
